Assay results of several laboratories.
Each line is one published result; the experiments were not run side by side.
Observed: cell growth or viability

SMILES | cell line | test | setting | measurement | value
O=C1CCP(=S)(c2ccccc2)CC1 | SW-620 | MTT | 72 h | IC50 | 6.3 µM
O=C(NCc1ccc(O)cc1)c1cn(Cc2ccc(F)cc2)c2ccc(Oc3ccccc3)cc2c1=O | MCF7 | MTT | 24 h | IC50 | > 500 µM
O=C1CCP(c2ccccc2)CC1 | SW-620 | MTT | 72 h | IC50 | 73.7 µM
N.N.[Cl][Pt][Cl] | MCF7 | MTT | 48 h | IC50 | 2 µM
CC(C)C[C@@H](NC(=O)[C@H](C)NC(=O)CNC(=O)[C@@H](NC=O)C(C)C)C(=O)N[C@@H](C)C(=O)N[C@@H](C(=O)N[C@H](C(=O)N[C@@H](C(=O)N[C@@H](Cc1c[nH]c2ccccc12)C(=O)N[C@H](CC(C)C)C(=O)N[C@@H](Cc1ccc2[nH]ccc2c1)C(=O)N[C@H](CC(C)C)C(=O)N[C@@H](Cc1c[nH]c2ccccc12)C(=O)N[C@@H](C(=O)N[C@@H](Cc1c[nH]c2ccccc12)C(=O)NCCO)C(C)C)[C@H](C)O)C(C)C)C(C)C | MCF7 | SRB | 48 h | GI50 | 0.878 µM
O=C(Nc1ccc(Cl)cc1)Nc1cccc(-c2cn(Cc3ccc(Br)cc3)nn2)c1 | MCF7 | CCK-8 | 50 µM, 72 h | viability | 86.8%
CC(C)C[C@@H](NC(=O)[C@H](C)NC(=O)CNC(=O)[C@@H](NC=O)C(C)C)C(=O)N[C@@H](C)C(=O)N[C@@H](C(=O)N[C@H](C(=O)N[C@@H](C(=O)N[C@@H](Cc1c[nH]c2ccccc12)C(=O)N[C@H](CC(C)C)C(=O)N[C@@H](Cc1cccc2[nH]ccc12)C(=O)N[C@H](CC(C)C)C(=O)N[C@@H](Cc1c[nH]c2ccccc12)C(=O)N[C@H](CC(C)C)C(=O)N[C@@H](Cc1c[nH]c2ccccc12)C(=O)NCCO)C(C)C)C(C)C)C(C)C | MCF7 | SRB | 48 h | GI50 | 0.0684 µM
O=C(NCc1ccccc1)c1cn(Cc2ccc(C(F)(F)F)cc2)c2ccc(Oc3ccccc3)cc2c1=O | MCF7 | MTT | 24 h | IC50 | 9.4 µM
CC(C)C[C@@H](NC(=O)[C@H](C)NC(=O)CNC(=O)[C@@H](NC=O)C(C)C)C(=O)N[C@@H](C)C(=O)N[C@@H](C(=O)N[C@H](C(=O)N[C@@H](C(=O)N[C@@H](Cc1c[nH]c2ccccc12)C(=O)N[C@H](CC(C)C)C(=O)N[C@@H](Cc1cccc2cc[nH]c12)C(=O)N[C@H](CC(C)C)C(=O)N[C@@H](Cc1c[nH]c2ccccc12)C(=O)N[C@H](CC(C)C)C(=O)N[C@@H](Cc1c[nH]c2ccccc12)C(=O)NCCO)C(C)C)C(C)C)C(C)C | MCF7 | SRB | 48 h | GI50 | 0.0365 µM
CC[C@H](C)[C@H](NC(=O)[C@H](CCCCN)NC(=O)[C@H](CCCCN)NC(=O)[C@H](CC(C)C)NC(=O)[C@H](CCCCN)NC(=O)[C@H](CCCCN)NC(=O)[C@H](Cc1ccccc1)NC(=O)[C@H](Cc1ccccc1)NC(=O)[C@H](CCCNC(=N)N)NC(=O)[C@H](CCCNC(=N)N)NC(=O)[C@@H](NC(=O)[C@H](CCCCN)NC(=O)[C@H](CCCNC(=N)N)NC(=O)[C@@H](NC(=O)[C@@H](N)Cc1ccc(O)cc1)[C@@H](C)CC)[C@@H](C)CC)C(=O)N[C@@H](CC(C)C)C(=O)N[C@@H](CCCCN)C(=O)N[C@@H](CCCCN)C(N)=O | SAOS-2 | resazurin | – | IC50 | > 20 µM
